Where a name gives a salt, the structure may show the parent alone.

The target of this experiment is Sodium- and chloride-dependent GABA transporter 1 (Mus musculus, UniProt P31648). Kind of experiment: Inhibition of [3H]GABA uptake at mouse GAT1 expressed in D8 cells. Format: cell-based. Put shortly: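 D8 cells in RPMI1640 with 10% FBS grown to near confluence (~60,000 cells/well), rinsed with PBS, pre-incubated 10 min at rt in HBSS. Stopped by aspirating HBSS, three rapid cold PBS washes, cells solubilized in 2 N NaOH; uptake quantified by liquid scintillation counting.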
In the case of `Cc1ccc(C(SCCCN2CCC[C@@H](C(=O)O)C2)c2ccc(C)cc2)cc1`, the IC50 worked out at 15.8 µM. On to `COc1ccc(C(SCCCN2CCC[C@@H](C(=O)O)C2)c2ccc(OC)cc2)cc1`, for which 120 µM corresponded to half-maximal inhibition (IC50). With `COc1ccc(C(c2ccc(OC)cc2)[S+]([O-])CCN2CCC[C@@H](C(=O)O)C2)cc1` (stereo partly drawn), half-maximal inhibition (IC50) was put at 589 µM. This IC50 is about 4.9-fold higher than that of the compound before. To `Cc1ccccc1C(c1cccc(C)c1C)[S+]([O-])CCN1CCC[C@@H](C(=O)O)C1` (stereo partly drawn) belongs 105 µM.

`O=C(O)[C@@H]1CCCN(CCSC(c2ccccc2)c2ccccc2)C1`: the IC50 came out at 1600 µM. With `COc1ccc(C(SCCN2CCC[C@@H](C(=O)O)C2)c2ccc(OC)cc2)cc1`, 4800 µM corresponded to half-maximal inhibition (IC50). Against the preceding compound, the IC50 is about 3-fold higher.

On to `Cc1ccccc1C(SCCN1CCC[C@@H](C(=O)O)C1)c1cccc(C)c1C` (stereo partly drawn), for which the IC50 was 2130 µM. Then `O=C(O)[C@@H]1CCCN(CCCSC(c2ccccc2)c2ccccc2)C1`, with 11.6 µM; and `O=C(O)[C@@H]1CCCN(CC[S+]([O-])C(c2ccccc2)c2ccccc2)C1` (stereo partly drawn), with 0.92 µM; and `Cc1ccc(C(SCCN2CCC[C@@H](C(=O)O)C2)c2ccc(C)cc2)cc1`, with 240 µM. The compound `Cc1ccccc1C(SCCCN1CCC[C@@H](C(=O)O)C1)c1cccc(C)c1C` (stereo partly drawn) came in with an IC50 of 16.9 µM. This IC50 is about 14-fold lower than that of the compound before.

On to `Cc1ccc(C(c2ccc(C)cc2)[S+]([O-])CCN2CCC[C@@H](C(=O)O)C2)cc1` (stereo partly drawn), for which the IC50 came to 1.18 µM. The compound `Cc1ccsc1C(=CCCN1CCC[C@@H](C(=O)O)C1)c1sccc1C` [TIAGABINE HYDROCHLORIDE] yielded an IC50 of 0.08 µM. Against the preceding compound, the IC50 is about 15-fold lower.
